Screening data deposited in PubChem BioAssay by Broad Institute.
Rows were chosen to be rich in hits. Some 2.6% of all compounds tested hit in one or more screens of this group.
FN deposition inh: fibronectin deposition inhibition | AH1F fibroblasts, Alexa488-fibronectin deposition fluorescence, overnight | inhibition, % at 12.6 µM | 350,000 tested, 0.086% active | AID 743247;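 active = mean inhibition across replicates of 30% or more, regardless of how many single replicates reach that level; inconclusive = mean under 30% yet at least half of replicates reach 30%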;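 also: positive control wells lacked labelled fibronectin entirely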
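Measured by – fluorescence 485/525 nm · System – AH1F fibroblast monolayer, labelled fibronectin deposition · Amount – 10000 cells per well · Buffer or medium – serum-reduced DMEM (2% serum) · Doses – single dose, pinned · Also added – fluorescent fibronectin at 24 nM final · Schedule – 1 h cell attachment, overnight exposure to compound and label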
miR122 inh: inhibitors of miR-122 in Huh7 cells | 340,000 tested, 0.3% active | Huh7 miR-122 Renilla luciferase sensor, 48 h; neutral wells = 0, positive control = 100 | activation (reporter increase), % at 12.5 µM;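 active = mean replicate activation score at least 90 and every replicate individually at or above 90; inconclusive = only one of the two criteria met; inactive = neither criterion met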;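 also: higher luciferase means less miR-122 activity so hits act as miR-122 inhibitors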
S100A4 inh HTS: S100A4-myosin IIA interaction inhibition | 360,000 tested, 0.14% active | S100A4/TAMRA-MyoIIA peptide fluorescence polarization | P26447 | inhibition, % at 10.7 µM;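 active = mean inhibition of at least 70% across replicates, with every replicate also reaching that level; inconclusive = mean inhibition reaches 70% but some replicates fall short; inactive = mean inhibition below 70%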
Target sequence (P26447 whole entry, looked up): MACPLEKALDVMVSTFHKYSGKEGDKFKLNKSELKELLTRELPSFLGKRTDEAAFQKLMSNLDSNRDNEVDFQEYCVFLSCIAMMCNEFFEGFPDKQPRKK
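Material: S100A4 monomer protein | Medium: HEPES pH 7.2 with CaCl2, KCl, NaCl, DTT, Triton | Reagent: Labelled myosin peptide probe, 5 nM | Doses: One dose per compound | Times: 5 min incubation before reading | Benchmarks: Neutral control DMSO, positive control TFP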
Env fusion inh: HIV envelope-mediated fusion inhibition; HeLa-JRFL Env/CEM21 cell fusion, luciferase; inhibition, % at 12.3 µM; 360,000 tested, 1.1% active; AID 651610;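 active = mean replicate inhibition score of at least 50 and every replicate individually at or above 50; inconclusive = only one of the two criteria met; inactive = mean below 50 and not all replicates reaching 50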;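 also: 0% = plate neutral controls and 100% = maraviroc near 300 nM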
Vif imaging: blocks HIV Vif function. HEK293T cells, Vif self-association by quenched fluorescence, imaging, 24 h. inhibition, % at 7.49 µM. 340,000 tested, 0.35% active; in the data active = inhibition above about 50%, passing the limit was not always enough; inconclusive = no clear call, values can overlap the other calls; inactive = below about 31%
Ecoli rRNA inh: inhibits bacterial ribosomal RNA function over humanized ribosomes; 350,000 tested, 1.6% active; E. coli WT GFP vs humanized-ribosome RFP mutants, fluorescence, 24 h; hits give low values; DMSO median 0, no signal -100; GFP signal change (wild-type ribosome), % (test concentration not listed);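 active = significant combined selectivity score with lowered wild-type GFP, culture density cut under 30%, mutant RFP and density less affected; inactive = any of these conditions unmet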
* hit, by the source's call; ? = inconclusive; . = not tested or not shown; [ ] = dose if it differs, or a comment.

SMILES | FN deposition inh | miR122 inh | S100A4 inh HTS | Env fusion inh | Vif imaging | Ecoli rRNA inh
COC(=O)c1cn(NC(=O)c2cc([N+](=O)[O-])ccc2F)c(=O)c2ccccc12 | -3.8 | . | -0.6 | 57.2* | -10.3 | 16.1
O=C(NCCCN1CCCC1=O)c1ccccc1OCc1ccc(Cl)cc1Cl | 1.0 | 0.4 | 9.1 | 8.1 | 17.0 | -30.6*
Oc1ccc(C(=S)N2CCCC2)cc1 | 3.4 | -1.7 | -4.2 | -16.9 | 1.4 | 13.7
O=C1Nc2ccc(S(=O)(=O)NCCC3=CCCCC3)c3cccc1c23 | . | 116.7* | . | . | -2.6 | .
C[C@H](CO)N1C[C@H](C)[C@H](CN(C)C(=O)C2CCCCC2)Oc2cc(Br)ccc2S1(=O)=O | -23.9 | -7.3[16.7 µM] | . | 55.2*[16.7 µM] | . | -8.1
CN1C(=O)c2cc(NC(=O)Cc3ccccc3)ccc2OC[C@@H]2O[C@H](CC(=O)NC3CCC3)CC[C@@H]21 | -42.0 | 125.0*[16.7 µM] | 10.8 | . | . | -2.5
Cc1ccc(-c2ccc3c(c2)O[C@H](CN(C)S(C)(=O)=O)[C@H](C)CN([C@@H](C)CO)S3(=O)=O)cc1 | 4.0 | 15.1[16.7 µM] | -1.8 | -0.1[16.7 µM] | . | -3.5
C[C@H]1CCCCO[C@H](CN(C)C(=O)CCCN(C)C)[C@@H](C)CN([C@@H](C)CO)C(=O)c2cc(NC(=O)c3ccncc3)ccc2O1 | -6.4 | 4.7[16.7 µM] | . | 10.4[16.7 µM] | . | 5.5
C=CCN(c1ccccc1OC)S(=O)(=O)c1cccc(C(=O)OCC(=O)c2c(N)n(C)c(=O)n(C)c2=O)c1 | -3.0 | . | -2.0 | 33.7 | -20.1 | -18.6*
CCc1nc2ccc(C(=O)NCCN3CCNC3=O)cn2c1N(CC)Cc1cccc(Br)c1 | -7.0 | 1.1 | 1.5 | 72.0* | -3.9 | -15.3
Cc1ccc(C(C(=O)NCc2ccc(F)cc2)N(Cc2ccco2)C(=O)c2snc(C(N)=O)c2N)o1 (stereo not given) | -5.2 | 2.0 | -3.9 | -3.5 | 57.8* | -5.1
C[C@H](CO)N1C[C@H](C)[C@@H](CN(C)Cc2ccc3c(c2)OCO3)Oc2ccc(NC(=O)C3CC3)cc2C1=O | . | 1.8[16.7 µM] | 5.0 | 5.9[16.7 µM] | . | 0.2
CC(C)(C)NC(=O)C(c1ccncc1)n1c(=O)c(-c2cc3ccccc3[nH]2)nc2ccccc21 (stereo not given) | -0.2 | . | 0.4 | 58.2* | . | -41.5
O=C(NC1CCCCC1)N[C@@H]1CC[C@@H](CCNS(=O)(=O)c2ccc(Cl)cc2)O[C@@H]1CO | 4.4 | . | -1.9 | -2.3[16.7 µM] | . | -1.5
COc1ccc(N(CC(=O)Nc2ccccc2C(=O)N2CCOCC2)S(=O)(=O)c2ccc(F)cc2)cc1 | 10.3 | . | . | 17.1 | -8.7 | .
COc1cccc(CN2c3ccc(Br)cc3C(=O)CS2(=O)=O)c1 | 1.5 | 4.6 | -36.7 | -0.1 | -12.0 | -37.4*
COc1cccc(NC(=O)CN(c2ccccc2OC)S(=O)(=O)c2cccs2)c1 | 2.1 | -2.9 | 2.4 | 64.5* | -1.8 | -12.1
COc1ccccc1N(CC(=O)Nc1ccccc1)S(=O)(=O)c1cccs1 | -5.1 | 5.4 | 9.9 | -1.4 | 0.4 | -8.5
O=C(CCc1c[nH]c2ccccc12)Nc1ccc(Nc2ccncc2)cc1 | -2.8 | . | 21.7 | -17.9 | . | 9.2
CC(C)NC(=O)Nc1ccc2c(c1)C(=O)N([C@H](C)CO)C[C@H](C)[C@H](CN(C)S(=O)(=O)c1ccc(Cl)cc1)OCCCC[C@H](C)O2 | -6.6 | -6.9[16.7 µM] | -30.8 | -79.2[16.7 µM] | . | -0.3
O=C(C1CC1)N1CC2(C1)[C@H](c1ccccc1)[C@@H](CO)N2CC1CCCC1 | -4.8 | . | -5.5 | 1.5[16.7 µM] | . | 3.3
CC(C)NC(=O)N1C[C@@H]2[C@H](c3ccccc31)[C@@H](CO)N2C(=O)c1ccccn1 | . | -12.2[16.7 µM] | -10.5 | . | . | 3.2
COC(=O)c1sc(-c2ccc(C(C)(C)C)cc2)cc1NC(=O)COCC(=O)O | -8.6 | -2.9 | -2.1 | -9.0 | . | -19.6
Cc1ccc(C(C[N+](=O)[O-])c2c(N)n(C)c(=O)n(C)c2=O)cc1 (stereo not given) | 3.6 | . | -1.5 | -3.2 | 7.4 | -24.4*
CCCC(=O)Nc1ccc2c(c1)OC[C@@H](C)N(C(=O)c1cnccn1)C[C@@H](C)[C@H](OC)CN(C)C2=O | 7.4 | . | 141.5* | . | . | 1.5
CO[C@@H]1CN(C)C(=O)c2cc(NC(=O)CC(F)(F)F)ccc2OC[C@H](C)N(C(=O)C2CCOCC2)C[C@@H]1C | 7.6 | . | -38.5 | . | . | 2.3
C[C@@H]1CN([C@@H](C)CO)C(=O)Cc2cc(NC(=O)Nc3ccc(C(F)(F)F)cc3)ccc2O[C@H]1CN(C)Cc1ccc(C(F)(F)F)cc1 | . | -7.3[16.7 µM] | 2.3 | 56.5*[16.7 µM] | . | 2.7
